From ChEMBL document CHEMBL4680104, “Structure-Based Optimization of Small-Molecule Inhibitors for the β-Catenin/B-Cell Lymphoma 9 Protein-Protein Interaction” (J Med Chem, 2018)
The source made the active and inactive calls. No cut-off for these calls is given here.

Tests used:
[1] = tested on: SW480; test: Cytotoxicity in human SW480 cells assessed as reduction in cell viability incubated for 72 hrs by MTS assay; format: functional, cell-based; conditions: SW480, 72 h
In short: (§1)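 Cells seeded at 5 × 10^3 cells/well, kept overnight at 37 °C, then exposed to inhibitors at various concentrations for 72 h. Viability read with a freshly mixed PMS (0.92 mg/mL) : MTS (2 mg/mL) reagent at 1:19, incubated 3 h at 37 °C, A490 measured. […] Triplicate; mean ± SD.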

[2] = target: T1, beta-catenin-B-cell lymphoma 9 protein complex (Homo sapiens, UniProt P35222); test: Inhibition of protein interaction between C-terminal 6x-histidine tagged full-length beta-catenin (1 to 781 residues) (unknown origin)/N-terminal biotinylated human BCL9 ( 350 to 375 residues) incubated for 1 hr by Alpha-screen competitive inhibition assay; format: protein-complex assay
T1 sequence (P35222 whole entry): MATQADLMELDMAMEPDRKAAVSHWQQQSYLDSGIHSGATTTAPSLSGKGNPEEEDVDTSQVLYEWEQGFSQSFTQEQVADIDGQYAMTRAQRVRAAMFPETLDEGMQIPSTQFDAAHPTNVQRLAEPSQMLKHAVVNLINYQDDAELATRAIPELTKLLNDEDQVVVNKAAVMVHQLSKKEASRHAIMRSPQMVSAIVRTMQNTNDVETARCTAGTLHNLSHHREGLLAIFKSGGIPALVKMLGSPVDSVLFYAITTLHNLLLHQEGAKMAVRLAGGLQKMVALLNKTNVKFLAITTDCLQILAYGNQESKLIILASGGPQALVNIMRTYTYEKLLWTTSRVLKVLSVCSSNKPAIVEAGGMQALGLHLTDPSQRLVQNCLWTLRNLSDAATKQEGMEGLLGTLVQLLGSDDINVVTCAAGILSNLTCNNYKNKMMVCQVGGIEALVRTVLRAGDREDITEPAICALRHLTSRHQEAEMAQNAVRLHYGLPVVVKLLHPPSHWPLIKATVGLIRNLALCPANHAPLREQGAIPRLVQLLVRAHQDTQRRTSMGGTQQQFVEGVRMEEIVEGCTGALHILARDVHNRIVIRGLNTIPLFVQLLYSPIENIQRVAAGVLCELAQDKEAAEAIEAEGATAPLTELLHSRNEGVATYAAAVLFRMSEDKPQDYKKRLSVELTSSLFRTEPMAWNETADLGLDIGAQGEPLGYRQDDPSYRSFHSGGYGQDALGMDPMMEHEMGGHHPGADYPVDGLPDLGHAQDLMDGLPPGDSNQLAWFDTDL
T1 sequence (O00512 whole entry): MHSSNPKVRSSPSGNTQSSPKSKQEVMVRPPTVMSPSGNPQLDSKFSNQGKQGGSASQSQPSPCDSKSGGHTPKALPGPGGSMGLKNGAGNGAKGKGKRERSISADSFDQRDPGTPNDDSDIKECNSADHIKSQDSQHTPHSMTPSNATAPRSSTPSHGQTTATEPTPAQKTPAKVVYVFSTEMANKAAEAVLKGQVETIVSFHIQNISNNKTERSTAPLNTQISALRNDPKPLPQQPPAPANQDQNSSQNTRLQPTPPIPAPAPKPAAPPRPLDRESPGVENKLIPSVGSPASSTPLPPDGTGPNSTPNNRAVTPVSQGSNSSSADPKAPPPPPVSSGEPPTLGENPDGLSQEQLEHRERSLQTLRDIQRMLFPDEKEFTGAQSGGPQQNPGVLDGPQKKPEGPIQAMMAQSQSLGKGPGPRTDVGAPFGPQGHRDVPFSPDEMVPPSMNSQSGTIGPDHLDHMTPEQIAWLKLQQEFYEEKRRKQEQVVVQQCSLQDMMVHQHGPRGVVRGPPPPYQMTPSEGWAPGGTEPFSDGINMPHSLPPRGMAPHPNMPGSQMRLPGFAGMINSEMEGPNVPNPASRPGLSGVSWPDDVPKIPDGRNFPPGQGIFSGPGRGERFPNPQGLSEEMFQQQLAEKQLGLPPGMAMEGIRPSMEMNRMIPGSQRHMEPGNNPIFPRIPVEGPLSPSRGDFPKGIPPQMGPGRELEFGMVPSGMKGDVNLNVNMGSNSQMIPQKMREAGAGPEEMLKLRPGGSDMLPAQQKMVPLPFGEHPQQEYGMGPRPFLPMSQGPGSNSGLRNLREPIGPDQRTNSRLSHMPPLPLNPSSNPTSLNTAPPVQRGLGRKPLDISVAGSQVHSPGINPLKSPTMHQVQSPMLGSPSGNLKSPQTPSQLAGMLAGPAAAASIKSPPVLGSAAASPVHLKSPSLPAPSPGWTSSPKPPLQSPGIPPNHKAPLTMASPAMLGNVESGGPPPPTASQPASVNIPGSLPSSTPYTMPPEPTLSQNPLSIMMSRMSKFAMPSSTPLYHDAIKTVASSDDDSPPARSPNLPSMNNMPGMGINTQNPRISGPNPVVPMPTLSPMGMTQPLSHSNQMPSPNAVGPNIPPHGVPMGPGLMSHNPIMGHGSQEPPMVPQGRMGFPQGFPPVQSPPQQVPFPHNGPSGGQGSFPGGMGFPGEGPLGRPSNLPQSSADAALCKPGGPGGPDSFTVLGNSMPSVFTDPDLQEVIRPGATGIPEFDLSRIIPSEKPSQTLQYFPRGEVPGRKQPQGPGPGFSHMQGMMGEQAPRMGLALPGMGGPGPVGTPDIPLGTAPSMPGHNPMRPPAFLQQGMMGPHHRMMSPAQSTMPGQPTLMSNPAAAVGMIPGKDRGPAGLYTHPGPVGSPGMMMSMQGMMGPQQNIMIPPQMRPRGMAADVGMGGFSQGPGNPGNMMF
In short: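 Full-length β-catenin (residues 1–781) with a C-terminal His6 tag was expressed in E. coli BL21(DE3) after IPTG induction at 20 °C. It was purified by Ni-NTA, anion-exchange and size-exclusion chromatography. For the assay, 40 nM β-catenin was preincubated for 30 min at 4 °C with 5 nM biotinylated BCL9 or 10 nM biotinylated E-cadherin. Inhibitor was then added for 1 h at 4 °C, followed by 10 μg/mL donor and acceptor beads for 1 h at 4 °C. IC50 was obtained by nonlinear fit and converted to Ki by the Nikolovska-Coleska method. Triplicate, mean ± SD.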

[3] = target: T1, beta-catenin-B-cell lymphoma 9 protein complex; test: Inhibition of protein interaction between beta-catenin (unknown origin)/BCL9 in HEK293 cells transfected with beta-catenin assessed as reduction in Wnt/beta-catenin transactivation incubated for 24 hrs by Wnt-responsive TOP-Flash luciferase reporter assay; format: cell-based
In short: (§2)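 HEK293 cells were cotransfected using FuGENE6 with 45 ng TOPFlash or FOPFlash reporter, 135 ng pcDNA3.1-β-catenin and 20 ng pCMV-RL normalization reporter. After 24 h in DMEM with 10% FBS at 37 °C, inhibitors or DMSO were added for 24 h. Reporter activity was read with a dual luciferase system, normalized, and compared with DMSO-treated cells. Triplicate.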

[4] = tested on: SW480; test: Cytotoxic activity in human SW480 cells at 50 to 100 uM incubated for 4 hrs by LDH release assay; format: cell-based; conditions: sw480, 4 h, dose 50-100 µM
In short: (§3)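 SW480 cells were seeded at 2 × 10^4 cells/well and kept overnight at 37 °C. They were then exposed to a range of inhibitor concentrations for 4 h. LDH in the culture supernatant was measured with a diagnostic kit by absorbance at 490 nm. Percent cytotoxicity was calculated from experimental release against maximum release, with background subtracted. Run in triplicate.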

[5] = tested on: SW480; test: Cytotoxic activity in human SW480 cells at 800 uM incubated for 4 hrs by LDH release assay; format: cell-based; conditions: sw480, 4 h; in short: as §3
[6] = target: T1, beta-catenin-B-cell lymphoma 9 protein complex; test: Inhibition of protein interaction between beta-catenin (unknown origin)/BCL9 in human SW480 cells transfected with beta-catenin assessed as reduction in Wnt/beta-catenin transactivation incubated for 24 hrs by Wnt-responsive TOP-Flash luciferase reporter assay; format: cell-based
[7] = target: T2, beta-catenin-B-cell lymphoma 9 protein complex (Homo sapiens) (UniProt P35222+O00512); test: Inhibition of protein interaction between beta-catenin (unknown origin)/BCL9 in human HEK293 cells transfected with beta-catenin assessed as reduction in Wnt/beta-catenin transactivation incubated for 24 hrs by Wnt-responsive FOP-Flash luciferase reporter assay
[8] = target: T2, beta-catenin-B-cell lymphoma 9 protein complex (Homo sapiens); test: Inhibition of protein interaction between beta-catenin (unknown origin)/BCL9 in HEK293 cells transfected with beta-catenin assessed as reduction in Wnt/beta-catenin transactivation incubated for 24 hrs by Wnt-responsive FOP-Flash luciferase reporter assay; format: cell-based; in short: as §2
[9] = tested on: MDA-MB-231; test: Cytotoxicity in human MDA-MB-231 cells assessed as reduction in cell viability incubated for 72 hrs by MTS assay; format: functional, cell-based; conditions: MDA-MB-231, 72 h
In short: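 Triple-negative breast cancer line seeded at 5 × 10^3 cells/well, held overnight at 37 °C, then exposed to inhibitor over a concentration range for 72 h. Viability read out with a fresh 1:19 mix of PMS (0.92 mg/mL) and MTS (2 mg/mL), incubated 3 h at 37 °C, A490 measured.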

[10] = tested on: A549; test: Cytotoxicity in human A549 cells assessed as reduction in cell viability incubated for 72 hrs by MTS assay; format: functional, cell-based; conditions: A549, 72 h; in short: as §1
[11] = tested on: HCT-116; test: Cytotoxicity in human HCT-116 cells assessed as reduction in cell viability incubated for 72 hrs by MTS assay; format: functional, cell-based; conditions: HCT-116, 72 h; in short: as §1

Compound	Ki [2]	IC50 [3]	IC50 [6]	inhibition [7]	inhibition [8]	IC50 [1]	Activity [4]	Activity [5]	IC50 [9]	IC50 [10]	IC50 [11]
CS(=O)(=O)Nc1cccc(-c2cc(NC(=O)c3ccc(O[C@H]4CCNC4)c(-c4ccc(F)c(F)c4)c3)ccc2O[C@H]2CCNC2)c1.Cl.Cl	5.9 µM					95 µM		Non-Toxic			
Cl.Cl.O=C(Nc1cnc(O[C@H]2CCNC2)c(-c2ccc(F)cc2)c1)c1cnc(O[C@H]2CCNC2)c(-c2ccc(F)c(F)c2)c1	7.3 µM					9.9 µM	Toxic				
Cl.Cl.O=C(Nc1cnc(O[C@H]2CCNC2)c(-c2ccc(F)cc2)c1)c1ccc(O[C@H]2CCNC2)c(-c2ccc(F)c(F)c2)c1	8.2 µM	10 µM	7.7 µM	Active	Active	1.7 µM	Toxic		3.1 µM	29 µM	
Cc1ccc(-c2cc(NC(=O)c3ccc(O[C@H]4CCNC4)c(-c4ccc(F)c(F)c4)c3)ccc2O[C@H]2CCNC2)cc1.Cl.Cl	6.5 µM					1.6 µM	Toxic				
Cl.Cl.O=C(Nc1ccc(O[C@H]2CCNC2)c(-c2ccc(F)nc2)c1)c1ccc(O[C@H]2CCNC2)c(-c2ccc(F)c(F)c2)c1	16 µM					15 µM	Toxic				
Cl.Cl.O=C(Nc1ccc(O[C@H]2CCNC2)c(-c2ccc(F)cc2)c1)c1ccc(O[C@H]2CCNC2)c(-c2ccc(F)nc2)c1	19 µM					21 µM	Non-Toxic				
Cl.Cl.O=C(Nc1ccc(O[C@H]2CCNC2)c(-c2ccc(F)cc2)c1)c1ccc(O[C@H]2CCNC2)c(C2=CCCCC2)c1	7.1 µM		8.7 µM	Active	Active	3.7 µM	Toxic		3.4 µM		6.9 µM
Cc1ccccc1-c1cc(NC(=O)c2ccc(O[C@H]3CCNC3)c(-c3ccc(F)c(F)c3)c2)ccc1O[C@H]1CCNC1.Cl.Cl	5.9 µM		5.2 µM	Active	Active	1.2 µM	Toxic		3.1 µM	23 µM	5.7 µM
Cl.Cl.O=C(Nc1ccc(O[C@H]2CCNC2)c(-c2ccc(F)cc2)c1)c1ccc(O[C@H]2CCNC2)c(C2CCCCC2)c1	14 µM					6.6 µM	Toxic			3.8 µM	3.8 µM

Stronger by Ki [2], values ahead:

Ki [2]	IC50 [3]	IC50 [6]	inhibition [7]	inhibition [8]	Compound	IC50 [1]	Activity [4]	Activity [5]	IC50 [9]	IC50 [10]	IC50 [11]
4.2 µM	> 25 µM				Cl.Cl.N#Cc1cccc(-c2cc(NC(=O)c3ccc(O[C@H]4CCNC4)c(-c4ccc(F)c(F)c4)c3)ccc2O[C@H]2CCNC2)c1	4.3 µM	Toxic				
4.6 µM					Cl.Cl.O=C(Nc1ccc(O[C@H]2CCNC2)c(-c2ccc(-c3nn[nH]n3)cc2)c1)c1ccc(O[C@H]2CCNC2)c(-c2ccc(F)c(F)c2)c1	86 µM		Non-Toxic			
5.6 µM					Cl.Cl.NC(=O)c1cccc(-c2cc(NC(=O)c3ccc(O[C@H]4CCNC4)c(-c4ccc(F)c(F)c4)c3)ccc2O[C@H]2CCNC2)c1	190 µM		Non-Toxic			
3.8 µM					Cl.Cl.O=C(Nc1ccc(O[C@H]2CCNC2)c(-c2ccccc2C(F)(F)F)c1)c1ccc(O[C@H]2CCNC2)c(-c2ccc(F)c(F)c2)c1	2.6 µM	Toxic				
2.2 µM	14 µM	7.9 µM	Active	Active	Fc1ccc(-c2cc(-c3cnc4cc(O[C@H]5CCNC5)c(-c5ccc(F)c(F)c5)cc4c3)ccc2O[C@H]2CCNC2)cc1	1.7 µM			3.1 µM	7.5 µM	2.2 µM
3.1 µM					Cc1cccc(-c2cc(NC(=O)c3ccc(O[C@H]4CCNC4)c(-c4ccc(F)c(F)c4)c3)ccc2O[C@H]2CCNC2)c1.Cl.Cl	2.2 µM	Toxic		1.4 µM	4.5 µM	1.4 µM
3.8 µM	> 25 µM				Cl.Cl.N#Cc1ccc(-c2cc(NC(=O)c3ccc(O[C@H]4CCNC4)c(-c4ccc(F)c(F)c4)c3)ccc2O[C@H]2CCNC2)cc1	6.1 µM	Toxic				
